Measurements from ChEMBL document CHEMBL3232989, “First identification of boronic species as novel potential inhibitors of the Staphylococcus aureus NorA efflux pump” (J Med Chem, 2014).
In brackets after ≈: the same amount, converted by molar mass.

Key:
[1] = biological target: T1, Quinolone resistance protein NorA (Staphylococcus aureus) (UniProt P0A0J7); assay: Inhibition of NorA in fluoroquinolone-resistant Staphylococcus aureus 1199B assessed as potentiation of 4 ug/ml of ciprofloxacin MIC at 100 ug/ml after 24 hrs by microdilution method
T1 sequence (whole entry): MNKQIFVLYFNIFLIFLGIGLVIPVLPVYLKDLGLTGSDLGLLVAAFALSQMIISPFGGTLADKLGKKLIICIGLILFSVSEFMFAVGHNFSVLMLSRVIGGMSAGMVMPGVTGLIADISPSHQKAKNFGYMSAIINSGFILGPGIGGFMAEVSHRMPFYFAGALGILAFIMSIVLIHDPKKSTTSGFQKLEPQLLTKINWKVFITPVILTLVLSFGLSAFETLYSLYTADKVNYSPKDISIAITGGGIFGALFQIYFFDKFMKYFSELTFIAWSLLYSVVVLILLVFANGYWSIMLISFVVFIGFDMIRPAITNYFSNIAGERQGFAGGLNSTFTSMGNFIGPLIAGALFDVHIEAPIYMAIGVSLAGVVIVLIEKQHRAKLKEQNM
Procedure, shortened: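 Combination with ciprofloxacin 4 μg/mL (MIC/4) against SA-1199B in MH broth microdilution, 10^6 CFU/mL, 24 h at 37 °C, read at 620 nm and visually. Compounds are first screened at 100 μg/mL; actives are 2-fold serially diluted. MMC4 is the lowest inhibitor concentration giving antibacterial activity with subinhibitory ciprofloxacin. Duplicates.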

Staphylococcus aureus [2] = assay: Toxicity in fluoroquinolone-resistant Staphylococcus aureus 1199B expressing NorA after 24 hrs by microdilution method; assay type: organism-based; conditions: in vitro
Procedure, shortened: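 Broth microdilution in Mueller–Hinton broth, 10^6 CFU/mL per well from an 18 h 37 °C culture. Compounds come from 10 mg/mL DMSO stocks as 2-fold serial dilutions, top 128 mg/L. Plates run 24 h at 37 °C and are read at 620 nm and visually. MIC is the lowest concentration with complete growth inhibition. Duplicates; 2-fold variance accepted.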

Staphylococcus aureus [3] = assay: Toxicity in Staphylococcus aureus ATCC 25923 after 24 hrs by microdilution method; assay type: organism-based
Procedure, shortened: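 Mueller–Hinton broth microdilution; inoculum from frozen culture grown 18 h at 37 °C, 10^6 CFU/mL per well. Compounds (10 mg/mL DMSO stock) in 2-fold serial dilutions, highest 128 mg/L, first screened at 100 μg/mL. MIC = complete growth inhibition after 24 h at 37 °C, read at 620 nm and visually; duplicate; ampicillin control.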

Staphylococcus aureus [4] = assay: Toxicity in Staphylococcus aureus ATCC 25923 at 100 ug/ml after 24 hrs by microdilution method; assay type: organism-based
Procedure, shortened: (§1)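 Single-point screen at 100 μg/mL of compound alone in MH broth microdilution, 10^6 CFU/mL, 24 h at 37 °C. Growth is read at 620 nm and visually, giving percent growth inhibition. Compounds inhibiting more than 90% then go to MIC determination. Duplicates.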

Staphylococcus aureus [5] = assay: Toxicity in fluoroquinolone-resistant Staphylococcus aureus 1199B expressing NorA at 100 ug/ml after 24 hrs by microdilution method; assay type: organism-based; procedure, shortened: as §1

| Compound | Activity [1] [µg/mL] | MIC (Staphylococcus aureus [2]) | MIC (Staphylococcus aureus [3]) | growth inhibition (GI) (Staphylococcus aureus [4]) [%] | growth inhibition (GI) (Staphylococcus aureus [5]) [%] |
| --- | --- | --- | --- | --- | --- |
| COc1ccc(B(O)O)cc1 | 64 | > 128 µg/mL | – | – | – |
| O=C(O)c1ccccc1Cl | 64 | 128 µg/mL (≈ 818 µM) | >= 64 ug ml-1 | – | – |
| O=Cc1ccccc1Cl | > 128 | > 128 µg/mL | >= 64 ug ml-1 | – | – |
| OB(O)c1cncc(Oc2cccnc2)c1 | 16 | > 128 µg/mL | >= 64 ug ml-1 | – | – |
| O=C(O)c1ccc(Br)nc1 | > 128 | > 128 µg/mL | >= 64 ug ml-1 | – | – |
| Oc1ccc2ccccc2c1 [BETANAPHTHOL] | 64 | > 128 µg/mL | >= 64 ug ml-1 | – | – |
| Oc1ccccc1Cl [2-CHLOROPHENOL] | 128 | > 128 µg/mL | >= 64 ug ml-1 | – | – |
| O=Cc1ccccc1Br | > 128 | > 128 µg/mL | >= 64 ug ml-1 | – | – |
| Cc1cccc(O)c1Cl | 64 | > 128 µg/mL | >= 64 ug ml-1 | – | – |
| O=C(O)c1ccccc1Br | > 128 | > 128 µg/mL | >= 64 ug ml-1 | – | – |
| OCc1ccc(OCc2ccccc2)nc1 | > 34 | >= 128 ug ml-1 | – | – | – |
| Oc1ccccc1Br | 128 | > 128 µg/mL | >= 64 ug ml-1 | – | – |
| O=C(O)c1ccc(Cl)nc1 [6-CHLORONICOTINIC ACID] | > 128 | > 128 µg/mL | >= 64 ug ml-1 | – | – |
| Oc1ccc(Br)nc1 | > 128 | > 128 µg/mL | >= 64 ug ml-1 | – | – |
| O=C(O)c1cccnc1 [NIACIN] | > 128 | > 128 µg/mL | >= 64 ug ml-1 | – | – |
| O=Cc1ccc2ccccc2c1 [2-NAPHTHALDEHYDE] | 64 | > 128 µg/mL | >= 64 ug ml-1 | – | – |
| O=Cc1ccccc1 [BENZALDEHYDE] | > 128 | > 128 µg/mL | >= 64 ug ml-1 | – | – |
| CC(C)(O)C(C)(C)OB(OC(C)(C)C(C)(C)O)c1cncc(Cl)c1 | > 128 | 128 µg/mL (≈ 358 µM) | >= 64 ug ml-1 | – | – |
| O=Cc1cnc2ccccc2c1 | > 128 | > 128 µg/mL | >= 64 ug ml-1 | – | – |
| CC(C)(O)C(C)(C)OB(OC(C)(C)C(C)(C)O)c1cc(Br)cnc1Cl | 128 | – | >= 64 ug ml-1 | < 90 | < 90 |
| CSc1ncccc1B(O)O | > 128 | – | >= 64 ug ml-1 | < 90 | < 90 |
| Oc1ccc(Cl)nc1 | > 128 | > 128 µg/mL | >= 64 ug ml-1 | – | – |
| CCOc1ccc(B(OC(C)(C)C(C)(C)O)OC(C)(C)C(C)(C)O)cn1 | 128 | – | >= 64 ug ml-1 | < 90 | < 90 |
| O=Cc1ccc(OCc2ccccc2)nc1 | 32 | > 128 µg/mL | >= 64 ug ml-1 | – | – |
| CSc1ncccc1B(OC(C)(C)C(C)(C)O)OC(C)(C)C(C)(C)O | > 128 | – | >= 64 ug ml-1 | < 90 | < 90 |
| Cc1cc(C(=O)O)cnc1Cl | > 128 | > 128 µg/mL | >= 64 ug ml-1 | – | – |
| OB(O)c1ccnc(Cl)c1Cl | 32 | – | >= 64 ug ml-1 | < 90 | < 90 |

| Compound | Activity [1] [µg/mL] | MIC (Staphylococcus aureus [2]) | MIC (Staphylococcus aureus [3]) | growth inhibition (GI) (Staphylococcus aureus [4]) [%] | growth inhibition (GI) (Staphylococcus aureus [5]) [%] |
| --- | --- | --- | --- | --- | --- |
| CC(C)(O)C(C)(C)OB(OC(C)(C)C(C)(C)O)c1ccc(Cl)nc1 | 128 | – | >= 64 ug ml-1 | < 90 | < 90 |
| O=C(O)c1ccccc1 [BENZOIC ACID] | > 128 | > 128 µg/mL | >= 64 ug ml-1 | – | – |
| CC(C)Nc1ccc(B(O)O)cc1 | 64 | – | >= 64 ug ml-1 | < 90 | < 90 |
| CC(C)(O)C(C)(C)OB(OC(C)(C)C(C)(C)O)c1cncc(Br)c1 | > 128 | – | >= 64 ug ml-1 | < 90 | < 90 |
| O=C(O)c1ccc2ccccc2c1 [BETA-NAPHTOIC ACID] | > 128 | > 128 µg/mL | >= 64 ug ml-1 | – | – |
| OB(O)c1cccnc1Cl | > 128 | – | >= 64 ug ml-1 | < 90 | < 90 |
| N#Cc1ncccc1B(O)O | > 128 | – | >= 64 ug ml-1 | < 90 | < 90 |
| CSc1ccc(B(OC(C)(C)C(C)(C)O)OC(C)(C)C(C)(C)O)cn1 | > 128 | – | >= 64 ug ml-1 | < 90 | < 90 |
| CC(C)(C)OC(=O)Nc1ncc(B2OC(C)(C)C(C)(C)O2)s1 | > 128 | – | >= 64 ug ml-1 | < 90 | < 90 |
| CC(C)[Si](Oc1ncc(B2OC(C)(C)C(C)(C)O2)o1)(C(C)C)C(C)C | > 128 | – | >= 64 ug ml-1 | < 90 | < 90 |
| CCOc1ncccc1B(O)O | > 128 | – | >= 64 ug ml-1 | < 90 | < 90 |
| Cc1cc(B(OC(C)(C)C(C)(C)O)OC(C)(C)C(C)(C)O)cnc1Cl | 32 | – | >= 64 ug ml-1 | < 90 | < 90 |
| OB(O)c1ccccc1-c1ccccc1 | > 128 | – | >= 64 ug ml-1 | < 90 | < 90 |
| CC(C)(O)C(C)(C)OB(OC(C)(C)C(C)(C)O)c1ccnc(Cl)c1Cl | 32 | – | >= 64 ug ml-1 | < 90 | < 90 |
| Cc1cc(O)cnc1Cl | > 128 | > 128 µg/mL | >= 64 ug ml-1 | – | – |
| O=Cc1cccnc1 [NICOTINALDEHYDE] | > 128 | > 128 µg/mL | >= 64 ug ml-1 | – | – |
| COc1cccc(B(O)O)c1OC | > 128 | – | >= 64 ug ml-1 | < 90 | < 90 |
| CCOC(=O)Nc1ncc(B2OC(C)(C)C(C)(C)O2)s1 | > 128 | – | >= 64 ug ml-1 | < 90 | < 90 |
| CC(C)(O)C(C)(C)OB(OC(C)(C)C(C)(C)O)c1ccc(NCc2ccccc2)nc1 | 128 | – | >= 64 ug ml-1 | < 90 | < 90 |
| COc1nccc(B(O)O)c1Cl | 32 | – | >= 64 ug ml-1 | < 90 | < 90 |
| OB(O)c1ccnc(Cl)c1 | > 128 | – | >= 64 ug ml-1 | < 90 | < 90 |
| CC(C)(O)C(C)(C)OB(OC(C)(C)C(C)(C)O)c1ccc(OCc2ccccc2)nc1 | 64 | – | >= 64 ug ml-1 | < 90 | < 90 |
| Cc1cc(B(OC(C)(C)C(C)(C)O)OC(C)(C)C(C)(C)O)ccn1 | > 128 | – | >= 64 ug ml-1 | < 90 | < 90 |
| OB(O)c1cccnc1 | 32 | – | >= 64 ug ml-1 | < 90 | < 90 |
| OB(O)c1ccc(Oc2cccnc2)nc1 | > 128 | – | >= 64 ug ml-1 | < 90 | < 90 |
| O=C(O)c1ccc(B(O)O)cc1 | > 128 | – | >= 64 ug ml-1 | < 90 | < 90 |
